Compound activity (PubChem BioAssay)
Beta cell apopt = beta cell apoptosis inhibition; hit rate 0.8% among 300,000; protection from apoptosis, % (test concentration not listed); INS-1E cytokine-induced death, ATP luminescence, 48 h; percent of positive-control rescue, neutral wells zero; AID 435005;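 active = Every replicate reaches about 75%, or at least half do and their mean reaches it too, limit read from the data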;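 also: higher means more ATP so stronger rescue from cytokine killing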
A1 inh = inhibitors of the anti-apoptotic protein A1, read as caspase activation; MEF A1-2A-BIM cells, Caspase-Glo 3/7 luminescence, 3 h; percent of clofoctol response, vehicle zero; caspase activation, % (test concentration not listed); hit rate 0.066% among 330,000;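 active = over half of replicate activation scores above 10%, or exactly half above 10 with the replicate mean above 10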
KLF5 inhibitor = suppresses KLF5 promoter-driven expression | DLD-1 KLF5 promoter-luciferase reporter, luminescence | inhibition, % at 5 µM | hit rate 0.23% among 290,000 | AID 1700;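 active = inhibition above a per-plate limit of that plate's mean compound inhibition plus 3 SD, cut at about 60% in these data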;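 also: higher means less KLF5 promoter-driven luciferase light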
T cruzi repl = blocks replication of Trypanosoma cruzi. T. cruzi beta-gal in NIH3T3, luminescence, 90 h. inhibition, % (test concentration not listed). hit rate 1.4% among 300,000. AID 1885;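 active = mean inhibition across valid replicates above about 55%, limit read from the data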;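 also: signal also drops with host cell toxicity which is not excluded here; higher percent means less beta-gal luminescence so fewer parasites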
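assay system = mouse NIH/3T3 fibroblasts infected with β-gal-expressing T. cruzi Tulahuen C4 | input = 5,000 NIH/3T3 host cells per well | buffer or medium = DMEM plus 2% FBS | timing = 3 h host attachment, then at least 90 h co-culture | measured by = GalScreen luminescence, 60 min | evaluation = luminescence reflecting intracellular parasite burden, expressed as percent inhibition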
HIF act = HIF pathway transcriptional activation | U2OS HRE-luciferase reporter, luminescence; normalized: DMSO 0%, desferrioxamine 100% | activation, % at 7.5 µM (by protocol) | hit rate 0.32% among 300,000 | AID 1910;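 active = mean activation of at least 10% of the iron chelator positive control signal, with at least half of replicates also reaching 10%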
Of the large screens only hits and unclear results are named; the others gave an inactive call. The list is not random: actives were taken first. Their share in the collection is about 2.3%.

CC1C(=O)C(C)C(c2ccc([N+](=O)[O-])cc2)NC1c1ccc([N+](=O)[O-])cc1 (centres undefined)	T cruzi repl 67.1
CCOCCCN1C(=O)C(=O)N(CC(=O)N2c3ccccc3NC(=O)CC2C)C1=O (centres undefined)	none (no result: KLF5 inhibitor, T cruzi repl, HIF act)
O=C(N/N=C(\Cc1ncc[nH]1)c1ccccc1)c1cccnc1	none (no result: T cruzi repl, HIF act)
CCc1cccc(N(CC(=O)NC2CCCCC2)C(=O)c2csnn2)c1	none
Cc1cccc(OCCCCCn2ccnc2)c1	T cruzi repl 57
COc1ccccc1N1CCN(C(=O)c2ccc3[nH]c4c(c3c2)CC(C)CC4)CC1 (centres undefined)	T cruzi repl 57
COC(=O)Nc1ccc(S(=O)(=O)NNC(=O)c2c(O)c3ccccc3n(C)c2=O)cc1	none
CC(C)CCNC(=O)C(c1cccnc1)N(Cc1ccccc1)C(=O)Cn1nnc2ccccc21 (centres undefined)	T cruzi repl 56.5
CC(Sc1nnc(COc2ccc([N+](=O)[O-])cc2)n1C)C(=O)O (centres undefined)	HIF act 93
COc1ccc(N2CCN(C(=O)c3ccc4c(c3)[nH]c(=S)n3c5ccccc5nc43)CC2)cc1	none
Oc1[nH]c2ccccc2c1N=Nc1ccc(C(F)(F)F)cn1	none
CCCCc1c(C)nc(N)[nH]c1=O	HIF act 20
Cc1ccccc1CN1CCCC(C(=O)Nc2ccccc2Oc2cccnc2)C1 (centres undefined)	none
O=C(/C=C/c1ccccc1)NC(NC(=S)Nc1cc(Cl)ccc1Cl)C(Cl)(Cl)Cl (centres undefined)	T cruzi repl 75.1
Fc1ccccc1NC(=S)Nc1ccc(Br)cc1	HIF act 80.5
CCOP(=O)(OCC)c1nc(-c2cccc3ccccc23)oc1NCc1ccc(OC)cc1	T cruzi repl 57.4
O=C(Oc1c(CN2CCOCC2)cc(Cl)c2cccnc12)c1ccccc1Br	Beta cell apopt 97.4
CCCCOc1ccc(CN2CCCCC2)cc1	T cruzi repl 59
CC(=O)Nc1ccc(CN2CCCC(CCC(=O)NCc3ccccc3F)C2)cc1 (centres undefined)	none
COc1ccccc1N1CCN(Cc2ccc(OC)c(OC)c2OC)CC1	none
O=C(CSC(=S)N1CCCC1)N(Cc1nnc(-c2ccccc2Cl)o1)C1CC1	none (no result: KLF5 inhibitor, T cruzi repl, HIF act)
O=C(COC(=O)Cn1cnc2ccccc21)Nc1ccc(F)c(F)c1	none (no result: KLF5 inhibitor, T cruzi repl, HIF act)
Cc1ccc2ccc[n+](Cc3ccccc3)c2c1	none (no result: KLF5 inhibitor)
CCn1ccnc1CN1CCC(n2nccc2NC(=O)c2ccccc2OC)CC1	none
CCCCCCCCCCCCCCCC[N+](C)(C)CC	Beta cell apopt 117 (no result: KLF5 inhibitor)
N=c1c(C(=O)NCc2ccc(F)cc2)cc2c(=O)n3ccccc3nc2n1Cc1cccnc1	T cruzi repl 70 (no result: Beta cell apopt)
C=CCc1cccc(/C=N/NC(=O)CCC(=O)Nc2ccc(C)cc2)c1O	Beta cell apopt 90.4
O=C(CCC1CCCN(Cc2cccc(Cl)c2)C1)NCc1ccccc1F (centres undefined)	T cruzi repl 61
NC(N)=N/N=C/c1ccc(OCc2ccccc2Cl)cc1	T cruzi repl 69
O=C(Oc1ccc2ccc(=O)oc2c1)c1ccco1	T cruzi repl 64
CCCCn1c(NCc2ccccc2NS(=O)(=O)c2ccc(C)cc2)nc2ccccc21	T cruzi repl 57
COc1ccc(C2=NNC(=Nc3cc(S(=O)(=O)N(C)C)ccc3C)SC2)c(OC)c1	Beta cell apopt 103, T cruzi repl 72
COc1cc2nc(Nc3ccc(C)c(Cl)c3)nc(N)c2cc1OC	none
CC(=O)c1sc(NC(=O)CSCc2c(C)noc2C)nc1-c1ccccc1	none (no result: KLF5 inhibitor, T cruzi repl, HIF act)
COc1ccc(N(CC(=O)NC2CC3CCC2C3)S(=O)(=O)c2ccc(C)c([N+](=O)[O-])c2)cc1 (centres undefined)	none (no result: Beta cell apopt)
O=C(NCC1CC1)c1cc([N+](=O)[O-])cc([N+](=O)[O-])c1	T cruzi repl 61
COC(=O)C(NC(=O)c1c(C)nn(C)c1Cl)c1ccccc1 (centres undefined)	HIF act 609
O=C(Nc1ccc(-c2csc(Nc3cccc(C(F)(F)F)c3)n2)cc1)c1ccccc1	T cruzi repl 78.6 (no result: KLF5 inhibitor)
O=C(c1ccc2c(c1)[nH]c(=S)n1c3ccccc3nc21)N1CCN(c2cccc(Cl)c2)CC1	Beta cell apopt 82
CCCCN(C)S(=O)(=O)c1ccc(C(=O)Nc2nnc(-c3cccs3)o2)cc1	T cruzi repl 57.2
NS(=O)(=O)c1ccc(N=Nc2c(O)ccc3ccccc23)cc1	none
COc1ccc(C2Oc3ccccc3C3=C2C(c2cccs2)n2ncnc2N3)cc1 (centres undefined)	none
CN1CCN(C(=O)/C=C/c2ccc(C#N)cc2)CC1	none
Cc1ccc(OCCCCn2cnc3ccccc32)cc1	none
Cc1ccc(C(=O)Nc2ccccc2-c2ccccc2)cc1S(=O)(=O)Nc1cccc(C)c1C	T cruzi repl 62
O=C(Nc1ccc(S(=O)(=O)N2CCOCC2)cc1)c1cccs1	none
CCOC(=O)N1CCC(Nc2c(-c3ccccc3)c(=O)c2=O)CC1	HIF act 13
CSc1nnc2c3cc(F)ccc3n(Cc3ccccc3)c2n1	none (no result: A1 inh, KLF5 inhibitor)
Cc1ccc(C)c(N2CCN(C(=O)COc3cc(=O)n(C)c4ccccc34)CC2)c1	none
NC(=O)C(=CNc1nc(-c2ccc(Cl)c(Cl)c2)cs1)C(N)=O	none (no result: Beta cell apopt, A1 inh, T cruzi repl, HIF act)
Cc1ccc(CN2CCN(CC(=O)N=Nc3c(O)[nH]c4ccccc34)CC2)cc1	T cruzi repl 57.7
COc1cc2ccccc2cc1C(=O)Nc1ccc(C)cc1	HIF act 11
COc1ccc(OC)c(S(=O)(=O)Nc2ccc(O)c3ccccc23)c1	Beta cell apopt 103
O=C(NCCc1c[nH]c2ccccc12)c1cc([N+](=O)[O-])cc([N+](=O)[O-])c1	T cruzi repl 69
COc1ccc(NC(=O)c2[nH]c(C)c(C(C)=O)c2C)cc1Cl	none
CCn1nc(NS(=O)(=O)c2ccc(NC(C)=O)cc2)c2cc3cc(C)ccc3nc21	none (no result: Beta cell apopt)
Cc1nc2ccccn2c1C(=O)/C=C/c1cccc([N+](=O)[O-])c1	Beta cell apopt 102
Cc1ccccc1NC(=O)c1ccc([N+](=O)[O-])o1	none
CCOC(=O)N1CCN(c2ccc(S(=O)(=O)N(Cc3ccccc3)Cc3ccccc3)cn2)CC1	Beta cell apopt 104
NC(=O)NCC(c1ccccc1)C1CCCCC1 (centres undefined)	none
CCCCc1cc(=O)oc2cc(C)cc(OCC(=O)Nc3ccccn3)c12	none
O=C(Nc1ccc(Br)cc1)Nn1cnnc1	none
c1ccc(-c2nnc3sc(-c4ccncc4)nn23)cc1	none
CCOC(=O)C1CCCN(C(=O)c2ccc3nc(-c4ccccc4)c(-c4ccccc4)nc3c2)C1 (centres undefined)	HIF act 17
O=C(Nc1ccc(-c2csc(-c3ccccc3)n2)cc1)c1ccccc1Cl	T cruzi repl 62 (no result: Beta cell apopt)
N=c1c2ccccc2nc2n1CCCCCCCCCCC2	Beta cell apopt 97 (no result: KLF5 inhibitor)
Cc1ccc(S(=O)(=O)N(C)CC(=O)Nc2nnc(CC(C)C)s2)cc1	none
COc1ccc(/C=C2\CCCc3c2nc2ccccc2c3C(=O)OCC(=O)c2c(N)n(C)c(=O)n(C)c2=O)cc1	T cruzi repl 68
